Screening results: PubChem BioAssay, several laboratories
b-catenin transl: beta-catenin nuclear translocation modulation | HeLa beta-catenin nuclear translocation, immunofluorescence imaging | nuclear translocation activity, % at 5 µM | 190,000 tested, 0.3% active | AID 1665;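 active = nuclear translocation activity above 50% at 5 µM, with a well cell count of 50 or more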;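 note: per-cell ratio of nuclear to cytoplasmic median beta-catenin stain intensity; plate controls were DMSO negative control for no effect and GSK-3 inhibitor IX positive control for full effect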
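Signal – beta-catenin immunofluorescence imaging with DAPI · Test system – human HeLa cell line · Dosing – 5 µM primary single dose, 0.1% DMSO, 0.02–20 µM confirmation series · Measure – % activation, nuclear-to-cytoplasmic median beta-catenin signal ratio per cell · Incubation – 24 h compound exposure at 37°C, 5% CO2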
MT stabilizer: microtubule stabilization, imaging screen | % tubulin-high responders, % at 10 µM | 200,000 tested, 0.83% active | AID 2205 | HeLa tubulin immunostaining HCS, 24 h; share of cells brighter than vehicle mean+2SD;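 active = plate Z-score above 3 for both tubulin-high and condensed-nucleus cell shares, with cell loss under 80%, at 10 µM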;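 note: anti alpha tubulin signal scored within the nucleus-defined area of each cell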
Dynein cargo inh: dynein cargo transport inhibition; 3617.4 mouse cells, GR-EGFP nuclear translocation imaging; test concentration mostly 20 µM; stimulated with dexamethasone, 1 µM; hits give low values; z-score, hits read low; 220,000 tested, 0.47% active; AID 1381;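 active = plate z-score of nuclear minus cytoplasmic receptor signal below a set negative limit, without overly bright fluorescence or cell loss, cut at about -3.5 in these data, passing the limit was not always enough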;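 note: z-score of nuclear minus cytoplasmic ring GR-EGFP intensity difference per well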
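Buffer or medium: tet-free medium with charcoal-stripped serum / Also added: dexamethasone agonist, 1.0 µM final, for 30 min / Timing: induction 48 h, compound 1 h, agonist 30 min / Measured by: high-content fluorescence imaging after fixation / Read-out: nuclear-to-cytoplasmic GR-EGFP distribution per well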
L major viab: reduces viability of Leishmania major promastigotes; resazurin fluorescence viability; 200,000 tested, 9% active; inhibition, % at 10 µM; in the data active = inhibition above about 50%;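 note: promastigotes grown with compound for 44 hours at 28 °C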
Autophagy mod: alters autophagy in cells; MEF GFP-LC3 puncta imaging; test concentration mostly 10 µM; calls only at 10 µM (by protocol); 190,000 tested, 0.98% active; AID 463193;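 active = percentage of spot-positive cells more than 3 SD above its plate mean, without a fluorescence outlier flag or 80% toxicity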;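 note: spot-positive cell cutoff set from DMSO-treated cells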
CHOP inh: inhibitors of CHOP induction in ER stress response | inhibition, % at 10 µM | CHO-K1 CHOP-promoter luciferase, tunicamycin-induced, 15-18 h | 220,000 tested, 3.8% active;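 active = compounds that reduced the stress-induced luciferase reporter signal by more than about 70% of percent inhibition, limit read from the data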;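 note: 0% = tunicamycin plus vehicle and 100% = wells without tunicamycin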
The depositor's hits bear a star; i = inactive; . = no result given; + = active, no number. Sampled rows, rich in hits. Any-hit rate of the full collection: about 12%.

SMILES | b-catenin transl | MT stabilizer | Dynein cargo inh | L major viab | Autophagy mod | CHOP inh
CN1CCN(C2=Cc3ccccc3Sc3cc(F)c(Cl)cc32)CC1 | . | 5 | 0.28 | 93* | i | -9
Cc1cccc(C2C3=C(Nc4[nH]n(-c5ccccc5)c(=O)c42)c2ccccc2C3=O)c1 (stereo unspecified) | 0 | 4 | -0.2 | -10 | + | 35
Cc1ccc(NC(=O)COC(=O)C(CC(C)C)N2C(=O)C3CC=CCC3C2=O)c(C)c1 (stereo unspecified) | 0 | 4 | 0.3 | -1 | i | 16
CCOC(=O)C1CCN(C(c2cc3ccc(C)c(C)c3[nH]c2=O)c2nnnn2C2CCCCC2)CC1 (stereo unspecified) | -2 | 4 | 2.4 | 86* | i | 6
O=C(Cn1c(=O)c2c(ncn2Cc2ccccc2)n(Cc2ccccc2)c1=O)N1CCc2ccccc21 | -1 | 3 | 0.17 | 100* | i | 41
COC(=O)c1ccc(COC(=O)c2ccc(CO)cc2)o1 | 4 | 2 | 0.16 | 65* | i | 16
Cn1c(N)c(C(=O)COC(=O)c2cc(C3CC3)nc3ccccc23)c(=O)n(Cc2ccccc2)c1=O | . | 4 | 0.31 | -5 | i | -10
COc1ccccc1C(=O)Nc1nc2cc3c(cc2s1)OCO3 | 0 | . | 2.2 | . | . | -50
CC1CN(c2cc(-c3ccccc3)c3ccccc3n2)CC(C)O1 (stereo unspecified) | . | 1 | -0.28 | 100* | i | 46
CC(C)C[C@H](NC(=O)c1[nH]cnc1C(=O)N[C@@H](Cc1ccccc1)C(=O)OC(C)(C)C)C(=O)OC(C)(C)C | -3 | . | 0.055 | . | . | 48
NC(=O)CC(NC(=O)c1ccc(Br)cc1)c1ccc(N2CCN(c3ccc(F)cc3)CC2)c([N+](=O)[O-])c1 (stereo unspecified) | 0 | . | -0.052 | . | . | 93*
O=C1CN(C(=O)c2cc3ccccc3o2)c2ccccc2N1 | 3 | 4 | 0.1 | -3 | i | 13
CCCCN(CC)CCCNC(=O)c1cn(CC)c2ccc(S(=O)(=O)N3CCc4ccccc4C3)cc2c1=O | -4 | 3 | 1.3 | 98* | i | 22
COc1ccc(/C(C)=N/N=C(N)N)c(O)c1 | 1 | . | -0.46 | . | . | -4
O=C(CN1C(=O)c2ccccc2S1(=O)=O)c1ccc(F)cc1 | -1 | . | 1.2 | . | . | 38
O=C(c1ccc(CSc2nc3ccncc3[nH]2)cc1)N1CCN(c2cccc(Cl)c2)CC1 | -1 | 4 | 2 | 33 | i | 83*
CCOC(=O)c1sc(NC(=O)C(CC)Sc2nc3ccccc3[nH]2)nc1C (stereo unspecified) | . | 3 | -1 | 54* | i | .
Cc1ccc(NC(=S)NN(C)c2cc(C)nc(C)n2)cc1 | -4 | 4 | -0.47 | -2 | i | 10
CCNc1nc(C)nc2c1oc1ccccc12 | -5 | 4 | -0.38 | 33 | i | 13
CCOC(=O)C1(CCCc2ccccc2)CCN(Cc2nccn2CC)CC1 | 0 | 3 | 1.5 | 75* | i | 14
Nc1cc2c(cc1C(=O)c1ccccc1F)OCCO2 | -1 | 3 | 1.3 | -2 | i | 17
Cc1cc(C(=O)Nc2ccc(S(=O)(=O)N3CCCC3)cc2)no1 | -4 | 5 | -0.22 | 11 | i | -2
CCOc1c(Br)cc(/C=N\NC(=O)c2ccccc2)cc1OC | . | 3 | -0.18 | 46 | i | -8
O=C(Nc1ccc(Cl)cc1)Nc1nnc(-c2ccncc2)s1 | . | 3 | 0.42 | 44 | i | 87*
O=C1Nc2ccc(Br)cc2/C1=C/C1CC=CCC1 (stereo unspecified) | . | 2 | -1.9 | 99* | i | 95*
COc1ccc2nc(N3C(=O)/C(=C/c4ccc(Cl)cc4)NC3=S)sc2c1 | 1 | 2 | -2.8 | 60* | + | 53
C/C(CCS(=O)(=O)c1ccccc1)=N/O | -2 | 3 | -0.23 | 6 | i | 10
